# Experimental data reported in publication PMC5033713 (Neuron, 2016).
# Experiments:
# Assay type in all cases: cell-based
# GluA2 S615A = GluA2 S615A (Rattus norvegicus, UniProt P19491, S636A); assay: Whole-cell patch-clamp, current inhibition of alanine mutant S615A
# GluA2D519A = GluA2D519A (Rattus norvegicus, UniProt P19491, D540A); assay: Whole-cell patch-clamp, current inhibition of alanine mutant GluA2D519A
# Procedure, shortened: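 Rat GluA2 D519A transiently expressed in HEK293 cells (Lipofectamine 2000). Whole-cell recording at −60 mV with piezo-driven theta-pipette fast solution exchange. 500 ms co-applications of 3 mM Glu with graded test compound concentrations, 30 μM CTZ present throughout, Glu alone as control. Logistic fits of normalized currents gave IC50 and nHill, n = 7 cells. IC50 also expressed relative to wild-type.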
# GluA2F623A = GluA2F623A (Rattus norvegicus, UniProt P19491, F644A); assay: Whole-cell patch-clamp, current inhibition of alanine mutant GluA2F623A
# GluA2Del = GluA2Del (Rattus norvegicus, UniProt P19491, C610A/DEL399-404/DEL566-584/E587D/G405E/N256E/N406D/N413Q/S585D/S586T/V397L, form not given); conditions: for voltage dependence of current inhibition: GluA2Del receptor-mediated current; for Hill coefficient (nHill): GluA2Del, HEK293, 3 mM Glu co-application, −60 mV, 30 μM CTZ, logistic fit
# GluA2WT = GluA2WT (Rattus norvegicus, UniProt P19491); conditions: for voltage dependence of current inhibition: GluA2WT receptor-mediated current; for Hill coefficient (nHill): GluA2WT, HEK293, 3 mM Glu co-application, −60 mV, 30 μM CTZ, logistic fit
# GluA2 S788A = GluA2 S788A (Rattus norvegicus, UniProt P19491, S809A); assay: Whole-cell patch-clamp, current inhibition of alanine mutant S788A; conditions: S788 alanine substitution versus wild-type
# Procedure, shortened: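 Alanine-substituted GluA2 transiently expressed in HEK293 cells. Whole-cell currents evoked by Glu via rapid theta-pipette solution exchange, co-applied with graded noncompetitive inhibitor concentrations. Normalized current concentration dependencies fitted with the logistic equation. Mutant IC50 expressed relative to the wild-type receptor value.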
SMILES,change in IC50 value compared to wild-type (GluA2 S615A),IC50 (GluA2D519A),"nHill (GluA2D519A; D519A mutant, 3 mM Glu, −60 mV, 30 μM CTZ)",IC50 (GluA2F623A),"nHill (GluA2F623A; F623A mutant, 3 mM Glu, −60 mV, 30 μM CTZ)",voltage dependence of current inhibition (GluA2Del),Hill coefficient (nHill) (GluA2Del),IC50 (GluA2WT),voltage dependence of current inhibition (GluA2WT),Hill coefficient (nHill) (GluA2WT),effect of substitution on inhibition (GluA2 S788A),effect of substitution on inhibition (GluA2D519A; D519 alanine substitution versus wild-type),change in IC50 value compared to wild-type (GluA2F623A; F623A mutant)
"CNC(=O)N1N=C(c2ccc(N)cc2)c2cc3c(cc2CC1C)OCO3 (stereo not shown) [GYKI, GYKI 53655]",two orders of magnitude increase,3.8 ± 0.58 µM,1.58 ± 0.12,153 ± 8 µM,1.18 ± 0.07,voltage independent,1.29 ± 0.08,14.5 ± 1.6 µM,voltage independent,1.29 ± 0.08,Reduced affinity,,
"N#Cc1ccccc1-c1cc(-c2ccccn2)cn(-c2ccccc2)c1=O [PMP, perampanel]",,,,,,voltage independent,1.08 ± 0.04,0.89 ± 0.07 µM,voltage independent,1.08 ± 0.05,no appreciable effect,no appreciable effect,two orders of magnitude increase
